Source: ChEMBL document CHEMBL1687719, “Absence of CD4+ T lymphocytes, CD8+ T lymphocytes, or B lymphocytes has different effects on the efficacy of posaconazole and benznidazole in treatment of experimental acute Trypanosoma cruzi infection” (2009)
The source made the active and inactive calls. No cut-off for these calls is given here.

Key:
Trypanosoma cruzi [1] = assay: Antitrypanosomal activity against Trypanosoma cruzi Y infected in CD8+ T-lymphocyte knockout C57BL/6 mouse assessed as occurrence of subpatent level of parasitemia at 20 mg/kg/day, po administered twice daily for 20 consecutive days measured 60 days post infection; assay type: functional, organism-based
Procedure, shortened: (§1)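 Ip infection was 5,000 Y-strain blood trypomastigotes. From 4 dpi mice got 20 mg/kg/day orally in two daily doses (2% methylcellulose/0.5% Tween 80) for 20 days. Fresh tail blood was examined microscopically, daily from 4–16 dpi and every other day to 60 dpi. Reactivation was scored as return of patent parasitemia after treatment. Parasitemia curves were compared by Mann-Whitney.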

Trypanosoma cruzi [2] = assay: Antitrypanosomal activity against Trypanosoma cruzi Y infected in CD8+ T-lymphocyte knockout C57BL/6 mouse assessed as number of mouse with reactivated parasite at 100 mg/kg/day, po administered once daily for 20 consecutive days measured 60 days post infection; assay type: functional
Procedure, shortened: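 Mice infected ip with 5,000 Y-strain blood trypomastigotes. From day 4 they were given drug orally in water with gum arabic for 20 days. Reactivation was scored as reappearance of circulating parasites after treatment ended, seen by microscopy of fresh tail blood. Sampling was daily from day 4 to 16 and then every other day up to day 60.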

Trypanosoma cruzi [3] = assay: Antitrypanosomal activity against Trypanosoma cruzi Y infected in B-lymphocyte knockout C57BL/6 mouse assessed as number of mouse with reactivation of infection at 100 mg/kg/day, po administered once daily for 20 consecutive days measured 22 days post infection; assay type: functional, organism-based
Procedure, shortened: (§2)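 Ip infection was 5,000 Y-strain blood trypomastigotes. Oral dosing at 100 mg/kg/day, once daily in gum arabic water, ran from 4 dpi for 20 days. Parasitemia was read by microscopy of fresh tail blood, daily from 4–16 dpi, then every other day to 60 dpi. Reactivation was scored as patent parasitemia returning after treatment ended.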

Trypanosoma cruzi [4] = assay: Antitrypanosomal activity against Trypanosoma cruzi Y infected in CD4+ T-lymphocyte knockout C57BL/6 mouse assessed as reactivation of parasite in mouse at 20 mg/kg/day, po administered twice daily for 20 consecutive days measured 60 days post infection; assay type: functional, organism-based; procedure, shortened: as §1
Trypanosoma cruzi [5] = assay: Antitrypanosomal activity against Trypanosoma cruzi Y infected in CD4+ T-lymphocyte knockout C57BL/6 mouse assessed as reactivation of parasite in mouse at 100 mg/kg/day, po administered once daily for 20 consecutive days measured 60 days post infection; assay type: functional, organism-based; procedure, shortened: as §2
Trypanosoma cruzi [6] = assay: Antitrypanosomal activity against Trypanosoma cruzi Y infected in C57BL/6 mouse assessed as increase in survival of mouse at 100 mg/kg/day, po administered once daily for 20 consecutive days measured 60 days post infection; assay type: functional; conditions: 1440 h
Procedure, shortened: (§3)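 Mice were infected ip with 5,000 blood trypomastigotes of the Y strain, kept by serial passage in Swiss-Webster mice. From 4 dpi they got 100 mg/kg/day orally once daily for 20 consecutive days, dissolved in water with gum arabic. Survival was followed to 60 dpi, with mean survival time and survival rate taken. Untreated and vehicle-treated infected mice served as controls. Rates compared by chi-square with Bonferroni.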

Trypanosoma cruzi [7] = assay: Antitrypanosomal activity against Trypanosoma cruzi Y infected in C57BL/6 mouse assessed as mean survival time at 100 mg/kg/day, po administered once daily for 20 consecutive days measured 60 days post infection; assay type: functional; procedure, shortened: as §3
Trypanosoma cruzi [8] = assay: Antitrypanosomal activity against Trypanosoma cruzi Y infected in C57BL/6 mouse assessed as cure rate in mouse at 100 mg/kg/day, po administered once daily for 20 consecutive days measured 60 days post infection; assay type: functional
Procedure, shortened: (§4)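 Mice infected ip with 5,000 blood trypomastigotes (Y strain kept by serial passage in Swiss-Webster mice). Oral dosing started day 4 post-infection and ran 20 consecutive days, drug dissolved in water with gum arabic. Fresh tail blood was examined microscopically daily days 4–16, then every other day to day 60. Parasitemia-negative mice were bled at day 60 by orbital sinus, 0.5 ml into two tubes of LIT medium, 28°C for 30–60 days, then examined microscopically. Cure meant negative fresh blood plus negative hemoculture. Rates were compared by chi-square with Bonferroni.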

Trypanosoma cruzi [9] = assay: Antitrypanosomal activity against Trypanosoma cruzi Y infected in CD4+ T-lymphocyte knockout C57BL/6 mouse assessed as increase in survival of mouse at 100 mg/kg/day, po administered once daily for 20 consecutive days measured 60 days post infection; assay type: functional; conditions: 1440 h; procedure, shortened: as §3
Trypanosoma cruzi [10] = assay: Antitrypanosomal activity against Trypanosoma cruzi Y infected in CD4+ T-lymphocyte knockout C57BL/6 mouse assessed as mean survival time at 100 mg/kg/day, po administered once daily for 20 consecutive days measured 60 days post infection; assay type: functional; procedure, shortened: as §3
Trypanosoma cruzi [11] = assay: Antitrypanosomal activity against Trypanosoma cruzi Y infected in CD4+ T-lymphocyte knockout C57BL/6 mouse assessed as cure rate in mouse at 100 mg/kg/day, po administered once daily for 20 consecutive days measured 60 days post infection; assay type: functional; procedure, shortened: as §4
Trypanosoma cruzi [12] = assay: Antitrypanosomal activity against Trypanosoma cruzi Y infected in CD8+ T-lymphocyte knockout C57BL/6 mouse assessed as increase in survival of mouse at 100 mg/kg/day, po administered once daily for 20 consecutive days measured 60 days post infection; assay type: functional; conditions: 1440 h; procedure, shortened: as §3
Trypanosoma cruzi [13] = assay: Antitrypanosomal activity against Trypanosoma cruzi Y infected in CD8+ T-lymphocyte knockout C57BL/6 mouse assessed as mean survival time at 100 mg/kg/day, po administered once daily for 20 consecutive days measured 60 days post infection; assay type: functional; procedure, shortened: as §3
Trypanosoma cruzi [14] = assay: Antitrypanosomal activity against Trypanosoma cruzi Y infected in CD8+ T-lymphocyte knockout C57BL/6 mouse assessed as cure rate in mouse at 100 mg/kg/day, po administered once daily for 20 consecutive days measured 60 days post infection; assay type: functional; procedure, shortened: as §4
Trypanosoma cruzi [15] = assay: Antitrypanosomal activity against Trypanosoma cruzi Y infected in B-lymphocyte knockout C57BL/6 mouse assessed as increase in survival of mouse at 100 mg/kg/day, po administered once daily for 20 consecutive days measured 60 days post infection; assay type: functional; conditions: 1440 h; procedure, shortened: as §3
Trypanosoma cruzi [16] = assay: Antitrypanosomal activity against Trypanosoma cruzi Y infected in B-lymphocyte knockout C57BL/6 mouse assessed as mean survival time at 100 mg/kg/day, po administered once daily for 20 consecutive days measured 60 days post infection; assay type: functional; procedure, shortened: as §3
Trypanosoma cruzi [17] = assay: Antitrypanosomal activity against Trypanosoma cruzi Y infected in B-lymphocyte knockout C57BL/6 mouse assessed as cure rate in mouse at 100 mg/kg/day, po administered once daily for 20 consecutive days measured 60 days post infection; assay type: functional; procedure, shortened: as §4
Trypanosoma cruzi [18] = assay: Antitrypanosomal activity against Trypanosoma cruzi Y infected in CD4+ T-lymphocyte knockout C57BL/6 mouse assessed as occurrence of subpatent parasitemia level in mouse at 20 mg/kg/day, po administered twice daily for 20 consecutive days measured 4 to 24 days post infection; assay type: functional, organism-based; procedure, shortened: as §1
Trypanosoma cruzi [19] = assay: Antitrypanosomal activity against Trypanosoma cruzi Y infected in CD4+ T-lymphocyte knockout C57BL/6 mouse assessed as occurrence of subpatent parasitemia level in mouse at 100 mg/kg/day, po administered once daily for 20 consecutive days measured 4 to 24 days post infection; assay type: functional, organism-based; procedure, shortened: as §2
Trypanosoma cruzi [20] = assay: Antitrypanosomal activity against Trypanosoma cruzi Y infected in CD4+ T-lymphocyte knockout C57BL/6 mouse assessed as reactivation of parasite in mouse at 100 mg/kg/day, po administered once daily for 20 consecutive days measured 11 days post infection; assay type: functional, organism-based; procedure, shortened: as §2
Trypanosoma cruzi [21] = assay: Antitrypanosomal activity against Trypanosoma cruzi Y infected in CD8+ T-lymphocyte knockout C57BL/6 mouse assessed as occurrence of subpatent level of parasitemia at 100 mg/kg/day, po administered once daily for 20 consecutive days measured 60 days post infection; assay type: functional, organism-based; procedure, shortened: as §2
Trypanosoma cruzi [22] = assay: Antitrypanosomal activity against Trypanosoma cruzi Y infected in CD8+ T-lymphocyte knockout C57BL/6 mouse assessed as occurrence of low level of circulating parasites at 100 mg/kg/day, po administered once daily for 20 consecutive days measured 15 days after the end of treatment

## O=C(Cn1ccnc1[N+](=O)[O-])NCc1ccccc1 [BENZNIDAZOLE]
Trypanosoma cruzi [1]
  Activity: Active
Trypanosoma cruzi [2]
  Activity: 22%
Trypanosoma cruzi [3]
  Activity: inactive
Trypanosoma cruzi [4]
  Activity: inactive
Trypanosoma cruzi [5]
  Activity: inactive
Trypanosoma cruzi [6]
  survival at 100 mg/kg/day: 100%
Trypanosoma cruzi [7]
  MST: >60 days
Trypanosoma cruzi [8]
  Activity: 86%
Trypanosoma cruzi [9]
  survival at 100 mg/kg/day: 6%
Trypanosoma cruzi [10]
  MST: 53.7 days
Trypanosoma cruzi [11]
  Activity: 0%
Trypanosoma cruzi [12]
  survival at 100 mg/kg/day: 86%
Trypanosoma cruzi [13]
  MST: 58.8 days
Trypanosoma cruzi [14]
  Activity: 66%
Trypanosoma cruzi [15]
  survival at 100 mg/kg/day: 67%
Trypanosoma cruzi [16]
  MST: 59.3 days
Trypanosoma cruzi [17]
  Activity: 22%
Trypanosoma cruzi [18]
  Activity: Active
Trypanosoma cruzi [19]
  Activity: Active
Trypanosoma cruzi [20]
  Activity: inactive
Trypanosoma cruzi [21]
  Activity: Active
Trypanosoma cruzi [22]
  Activity: Active
